Screening data (PubChem)
A selection: hits, their analogues and other compounds. The true share with any hit is near 1.3%.
RBBP9 inh: inhibitors of human serine hydrolase RBBP9 | O75884 | recombinant RBBP9, FP-Rh probe fluorescence polarization | 0.2% of 220,000 active | inhibition, % at 7.94 µM | AID 1515;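 active means inhibition above the campaign mean of all tested compounds plus 3 SD, cut at about 14% in these data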
Target sequence (O75884 whole entry, looked up): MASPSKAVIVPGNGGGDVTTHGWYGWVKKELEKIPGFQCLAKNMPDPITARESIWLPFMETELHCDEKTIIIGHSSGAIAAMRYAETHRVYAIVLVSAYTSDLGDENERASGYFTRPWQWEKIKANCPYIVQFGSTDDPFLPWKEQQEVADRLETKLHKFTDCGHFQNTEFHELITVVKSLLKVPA
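Material: RBBP9 protein. Amount: RBBP9 at 2.5 µM in dispensed solution, before mixing. Schedule: 30 min then 45 min, 25 °C. Medium: Tris buffer pH 8.0, NaCl, Pluronic. Measured by: fluorescence polarization. Measure: percent inhibition from mP, scaled between DMSO and no-protein wells. Replication: one well per compound.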
LYPLA1 counter: counter-screen for PME1 inhibitors: inhibitors of human LYPLA1; O75608; recombinant LYPLA1, FP-Rh probe fluorescence polarization; inhibition, % at 5.9 µM; 0.16% of 320,000 active; AID 2174;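 active means inhibition above the mean of all tested compounds plus 3 SD, set per campaign, cut at about 14% in these data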;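 further: inhibitors block serine hydrolase probe labeling of LYPLA1 so polarization falls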
Fam108B counter: counter-screen for RBBP9 inhibitors: inhibitors of mouse Fam108B. AID 1947. inhibition, % at 9.51 µM. 0.33% of 300,000 active. recombinant Fam108B, FP-Rh probe fluorescence polarization;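 active means inhibition above the screen mean inhibition plus 3 SD, computed separately per campaign, cut at about 18% in these data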;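 further: inhibitors lower polarization as less probe binds the enzyme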
PME-1 primary: blocks human protein phosphatase methylesterase 1; Q9Y570; 0.53% of 320,000 active; inhibition, % at 5.9 µM; recombinant PME-1, FP-Rh probe fluorescence polarization;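 active means inhibition above the campaign mean of all compounds plus 3 SD, cut at about 26% in these data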;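 further: competitive labeling of PME-1 active site by serine hydrolase directed probe; inhibitors block probe labeling so polarization falls and inhibition rises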
PAD4 FP inh: blocks human protein arginine deiminase 4 | 0.41% of 330,000 active | Q9UM07 | inhibition, % at 6.36 µM | recombinant PAD4, RCA probe fluorescence polarization;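 active means percent inhibition above a cutoff equal to the mean of all tested compounds plus 3 SD, cut at about 15% in these data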
LYPLA2 counter: counter-screen for PME1 inhibitors: inhibitors of human LYPLA2 | recombinant LYPLA2, FP-Rh probe fluorescence polarization | 0.38% of 320,000 active | AID 2177 | O95372 | inhibition, % at 5.9 µM;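 active means inhibition above the screen-wide mean plus 3 SD, limit set per campaign, cut at about 26% in these data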
Target sequence (O95372 whole entry, looked up): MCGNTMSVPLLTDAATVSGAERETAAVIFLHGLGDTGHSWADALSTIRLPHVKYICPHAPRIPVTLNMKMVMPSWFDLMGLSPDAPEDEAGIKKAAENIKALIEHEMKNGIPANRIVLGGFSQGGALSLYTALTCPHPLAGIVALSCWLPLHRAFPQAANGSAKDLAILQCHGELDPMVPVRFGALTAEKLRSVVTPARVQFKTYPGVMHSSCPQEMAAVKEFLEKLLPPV
RBBP9 inh conf: human RBBP9 inhibition, confirmation. AID 1537. 36% of 410 active. shares compounds with RBBP9 inh. inhibition, % at 7.94 µM. recombinant RBBP9, FP-Rh probe fluorescence polarization;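 active means inhibition above the hit cutoff derived for the primary screen, cut at about 15% in these data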
Of the large screens only hits and unclear results are named; the others gave an inactive call (follow-up assays come after a bar, where shown).

NNc1nnc2c3cc(F)ccc3n(Cc3ccccc3)c2n1	RBBP9 inh 20 | RBBP9 inh conf inactive
N#Cc1ccsc1NC(=O)CSc1ncn[nH]1	RBBP9 inh 15 | RBBP9 inh conf inactive
O=C(NNc1c2ccccc2nc2ccccc12)c1ccccc1O	PME-1 primary 54
COc1ccc(OC)c(S(=O)(=O)N2CCC(c3nc4ccccc4[nH]3)CC2)c1	none (no result: RBBP9 inh)
COC(=O)C(C)Oc1cc(OC(C)C(=O)OC)c2c(-c3ccccc3)cc(=O)oc2c1 (configuration not stated)	none (no result: RBBP9 inh)
COc1cc(/C=C(/C#N)c2nc3ccccc3[nH]2)ccc1OCc1ccc(C(=O)O)o1	none
NCCCCC(NC(=O)C1CCCN1C(=O)C1CSSCC(N)C(=O)NC(Cc2ccc(O)cc2)C(=O)NC(Cc2ccccc2)C(=O)NC(CCC(N)=O)C(=O)NC(CC(N)=O)C(=O)N1)C(=O)NCC(N)=O (configuration not stated)	none (no result: LYPLA1 counter, Fam108B counter, PME-1 primary, PAD4 FP inh, LYPLA2 counter)
Cc1nc(SCC(=O)O)c2oc3ccccc3c2n1	none
COc1ccc(-c2sc(Nc3ccc(F)c(F)c3F)nc2CCC(=O)NN)cc1	PME-1 primary 30 (no result: RBBP9 inh)
Oc1ccc(/C=N/NC2=NCCCCC2)cc1	RBBP9 inh 16 | RBBP9 inh conf inactive
O=C(NCc1ccc2c(c1)OCO2)C1CC(=O)N(c2ccc(F)cc2)C1 (configuration not stated)	RBBP9 inh 17 | RBBP9 inh conf inactive
CC1CN(Cc2c(O)ccc3c2oc(=O)c2ccccc23)CC(C)O1 (configuration not stated)	RBBP9 inh 19 | RBBP9 inh conf 63
O=C1c2ccccc2C(=O)N1CCN1CCc2ccccc21	RBBP9 inh 17 | RBBP9 inh conf inactive
Cc1ccc2nc3n(c(=O)c2c1)-c1ccc(Cl)cc1C(=O)NC3Cc1ccccc1 (configuration not stated)	none (no result: RBBP9 inh, Fam108B counter)
Cc1ccc2c(c1)c1cccc3c1n2CCN3CCC(N)=O	RBBP9 inh 17 | RBBP9 inh conf inactive
CSc1ccc(/C=N\Nc2nncn2N)cc1	PAD4 FP inh 42 (no result: RBBP9 inh)
CCOc1ccc(S(=O)(=O)Nc2ccc(S(=O)(=O)N3CCCCC3)cc2)cc1	RBBP9 inh 15 | RBBP9 inh conf inactive
CC(C)(C)NS(=O)(=O)c1ccc(NC(=S)NC(=O)C2CCC2)cc1	none (no result: RBBP9 inh)
Oc1ccc(/C=N/Nc2ccc(C(F)(F)F)cn2)cc1	none
CC(C)C(=O)Nc1nc2cc3c(cc2s1)OCO3	none
COc1ccc(/C=C2/SC(=O)N(CCC(=O)Nc3ccc(C)cc3)C2=O)cc1OC	none
Cc1cc(=O)[nH]c2c(N=Nc3ccc(O)cc3)c(N)nn12	RBBP9 inh 23 (no result: LYPLA1 counter, Fam108B counter, PME-1 primary, PAD4 FP inh, LYPLA2 counter) | RBBP9 inh conf 34
CN(C)CCn1c2c(c(SCC(=O)Nc3ccc4c(c3)OCCO4)nc1=O)CCCC2	none (no result: RBBP9 inh)
COc1ccc(CCn2c(S)nc3ccccc3c2=O)cc1	none (no result: RBBP9 inh)
CCOC(=O)C1CCCN(C(=O)c2ccc3nc(-c4ccccc4)c(-c4ccccc4)nc3c2)C1 (configuration not stated)	none (no result: RBBP9 inh)
CC(C)(C)c1nc(-c2ccccc2)nc2c1OCCC2	none (no result: RBBP9 inh)
CCCCCCCC1CC(CSC(=N)N)OC1=O (configuration not stated)	RBBP9 inh 23 | RBBP9 inh conf inactive
Cc1ccc(NC(=O)CCC(=O)OCC(=O)c2ccc(Oc3ccc([N+](=O)[O-])cc3)cc2)cc1	none
COc1ccc2nc(Cl)c(C#N)cc2c1	none
O=C(c1c(F)cccc1F)N1CCN(CCOc2ccccc2)CC1	none (no result: RBBP9 inh)
CC1=CC(=NOC(=O)/C=C/c2ccccc2)C=C(C)C1=O	RBBP9 inh 17 | RBBP9 inh conf 79
CC(C)c1ccc2[nH]c(O)c(N=NC(=O)c3ccc(CSc4nncn4C)cc3)c2c1	PME-1 primary 30
COC(=O)c1nc(N)sc1-c1ccc(OC)cc1	none
NC(=O)COC(=O)C12CC3CC(CC(O)(C3)C1)C2	RBBP9 inh 51 | RBBP9 inh conf inactive
CC1CCCN(C(=O)c2ccc3c(c2)OCCO3)C1 (configuration not stated)	none (no result: RBBP9 inh, Fam108B counter)
COc1ccc(C(=O)NC(C)CCc2ccccc2)cc1 (configuration not stated)	none (no result: RBBP9 inh)
COC(=O)C1C(=O)OC(C)(C)C1C(C)C(=O)c1ccccc1 (configuration not stated)	RBBP9 inh 14 | RBBP9 inh conf inactive
CCCN1CCCc2cc(CN)ccc21	PAD4 FP inh 28
